Rows were chosen to be rich in hits. Some 1.9% of all compounds tested hit in one or more screens of this group.
M4 antag = CHRM4 antagonism in calcium assay; AID 624125; actives 0.73% (n = 360,000); inhibition, % at 3 µM; CHO-hM4 cells, ACh EC80, Fluo-8 calcium fluorescence;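 active = inhibition above its plate's cutoff, the mean inhibition of sample wells plus 3 SD, cut at about 27% in these data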;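 also: 0% = acetylcholine EC80 with DMSO and 100% = DMSO without agonist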
M4 PAM = CHRM4 positive allosteric modulation | CHO-K1 hM4/Gqi5, Fluo-8 calcium fluorescence, ACh EC20; 0% = ACh EC20, 100% = maximal ACh | activation, % at 3 µM | actives 0.4% (n = 360,000) | AID 624126;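 active = activation above its plate's cutoff, the mean activation of sample wells plus 3 SD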
CHRM5 PAM = potentiates acetylcholine response at human M5 receptor | activation, % at 3 µM | P08912 | AID 624038 | actives 0.3% (n = 360,000) | CHO-K1 hM5, Fluo-8 calcium, ACh EC20 PAM; 0% = ACh EC20, 100% = ACh EC100;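 active = activation above the run cutoff, the mean activation of all test compounds plus 3 SD, cut at about 18% in these data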
Target sequence (P08912 whole entry, looked up): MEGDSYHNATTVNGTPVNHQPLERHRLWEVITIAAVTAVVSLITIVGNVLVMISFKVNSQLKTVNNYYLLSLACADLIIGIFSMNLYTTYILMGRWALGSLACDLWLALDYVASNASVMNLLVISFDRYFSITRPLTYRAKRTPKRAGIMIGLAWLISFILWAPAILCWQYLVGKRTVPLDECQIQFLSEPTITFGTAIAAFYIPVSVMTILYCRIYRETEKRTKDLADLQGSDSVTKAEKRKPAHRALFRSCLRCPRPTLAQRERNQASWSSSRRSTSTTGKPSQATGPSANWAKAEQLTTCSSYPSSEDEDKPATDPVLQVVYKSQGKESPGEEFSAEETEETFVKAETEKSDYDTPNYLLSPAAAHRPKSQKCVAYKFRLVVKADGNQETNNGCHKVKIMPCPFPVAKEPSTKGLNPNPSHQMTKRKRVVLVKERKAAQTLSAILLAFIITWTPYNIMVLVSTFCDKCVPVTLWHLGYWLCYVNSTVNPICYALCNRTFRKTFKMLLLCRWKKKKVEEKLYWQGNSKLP
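system = human M5 receptor in CHO-K1 cells | reagent = EC20 acetylcholine as agonist stimulus | compound dosing = single-point, 3 µM nominal | incubation = Fluo-8 loading 80 min at 37 °C plus 30 min room temperature | detection = Fluo-8 calcium dye fluorescence, kinetic read | benchmarks = low control EC20 acetylcholine (0%), high control EC100 acetylcholine (100%)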
CHRM5 agonist = agonists of human muscarinic M5 receptor (CHRM5); activation, % at 3 µM; CHO-K1 hM5 cells, Fluo-8 calcium fluorescence; 0% DMSO wells, 100% maximal acetylcholine response; AID 624037; actives 0.19% (n = 360,000); P08912;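 active = activation above the run's mean over test compounds plus 3 SD, cut at about 23% in these data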;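 also: signal is peak over basal fluorescence ratio across the kinetic read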
CHRM5 antagonist = CHRM5 antagonism in calcium assay. inhibition, % at 3 µM. P08912. AID 624040. CHO-hM5 cells, Fluo-8 calcium fluorescence, ACh EC80. actives 0.59% (n = 360,000);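 active = inhibition above a per-plate cutoff, the mean of that plate's test compounds plus 3 SD, cut at about 27% in these data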;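 also: 0% = acetylcholine EC80 with DMSO and 100% = DMSO without agonist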
M4 ag = CHRM4 agonism in calcium assay; P08173; activation, % at 3 µM; CHO-K1 hM4/Gqi5, Fluo-8 calcium fluorescence; vehicle 0%, full acetylcholine response 100%; AID 624127; actives 0.14% (n = 360,000);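 active = activation above the run mean over all test wells plus 3 SD, cut at about 32% in these data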;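 also: peak over basal fluorescence ratio per well then scaled between controls; 0% = DMSO wells and 100% = acetylcholine at EC100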
* = called active by the depositor.

SMILES	M4 antag	M4 PAM	CHRM5 PAM	CHRM5 agonist	CHRM5 antagonist	M4 ag
CC(Oc1ccc(Br)cc1)C(=O)Nc1ccc(S(=O)(=O)NC2=NCCCCC2)cc1 (stereo not drawn)	-4	-5	-10	29*	18	39*
C(=C\c1ccccc1)/CN1CCN(C(c2cccc3ccccc23)c2nnnn2-c2ccc3c(c2)OCCO3)CC1 (stereo not drawn)	1	5	-22	-4	12	1
Cn1cnc([N+](=O)[O-])c1S(=O)(=O)Oc1cccc2ccccc12	16	0	-2	-1	13	4
O=C(c1cc(COc2ccc3ncccc3c2)on1)N1CCCC1	10	6	-20	1	9	11
CCCc1nnc(NC(=O)c2ccncc2)s1	2	0	-2	2	-3	0
O=C(NN1CCOCC1)c1ccc(F)cc1	0	1	-2	-4	23	1
CCOC(=O)c1c(S(=O)(=O)NCC(=O)Nc2cccc(C)c2)c(C)n(C)c1C	1	2	5	-3	-6	1
CCN(CC)C(=O)C1c2ccccc2Oc2ccccc21	20	-15	-12	53*	14	33*
CC(=O)N(C1CC(C)C(C#N)(C#N)C1(C#N)C#N)N(C)C (stereo not drawn)	10	1	2	-3	6	0
CN1CCN(CC#CC(C)(O)C2CC3C=CC2C3)CC1 (stereo not drawn)	5	1	-3	-8	-1	0
Cc1ccccc1C1c2[nH]c3ccccc3c2CCN1CCCn1cccn1 (stereo not drawn)	61*	-43	-23	-17	14	0
CC(=O)Nc1ccc(S(=O)(=O)N2CCC3(CC2)OCCO3)cc1	-3	-3	-2	-2	2	1
CSc1ncc(CN2CCN(C3CCCC3)C(CCO)C2)cn1 (stereo not drawn)	42*	-41	1	-10	3	0
COc1cc(C(=O)OCC(=O)Nc2ccc3c(c2)OC(F)(F)O3)ccc1OCc1c(C)noc1C	6	7	32*	-4	-3	1
CCOC(=O)c1ccc(CNC(=O)C2CCC(=O)N(CCc3ccccc3)C2)o1 (stereo not drawn)	-7	-3	1	-2	-13	5
COc1ccc(C(=O)OCC(=O)NC(=O)Nc2ccccc2F)c(OC)c1	9	21*	-8	1	14	0
Cc1cc(NC(=O)c2ccc(C#N)cc2)on1	3	-2	1	-1	-1	1
Cc1cc(C)c(N(CC(=O)NCc2ccccc2)C(=O)c2csnn2)c(C)c1	-17	-1	23*	2	-14	2
Cc1ccc(-c2nn3nnnc3c3ccccc23)cc1C	11	39*	10	-2	7	1
COCCCN(C(=O)Cc1ccc(S(=O)(=O)N2CCOCC2)s1)c1c(N)n(Cc2ccccc2)c(=O)[nH]c1=O	9	1	-3	1	10	1
CCOC(=O)c1sc(=NC(=O)c2ccc(S(=O)(=O)N(C)c3ccccc3)cc2)n(C)c1C	-1	27*	5	-1	-6	2
COc1ccc(NC(=O)COC(=O)C2CCCCC2)c([N+](=O)[O-])c1	8	6	-3	-1	4	1
CC(=O)c1cccc(OCc2cc(C(=O)N(C)Cc3cnccn3)no2)c1	-8	5	1	1	1	3
CN(C)CCNc1nc(-c2ccccc2F)c2sccc2n1	21	-11	-34	-9	40*	2
CCCCn1c(N)c(N(CC(C)C)C(=O)c2cccc(S(=O)(=O)N3CCCCC3)c2)c(=O)[nH]c1=O	5	22*	-3	0	8	0
SMILES	M4 antag	M4 PAM	CHRM5 PAM	CHRM5 agonist	CHRM5 antagonist	M4 ag
O=C(Cn1nnc(-c2ccccc2)n1)NNC(=O)c1cccc([N+](=O)[O-])c1	1	2	1	-1	12	1
CC(OC(=O)CNC(=O)COc1ccccc1)C(=O)N(C)Cc1ccccc1 (stereo not drawn)	3	-3	2	-2	5	1
O=c1[nH]c(C2CCN(S(=O)(=O)c3ccc4c(c3)OCCO4)CC2)nc2c1nnn2Cc1ccccc1	90*	-21	5	-1	2	0
CCCCCCc1nc2ccccc2c(=O)n1N	8	-11	-12	-1	10	11
CCc1c(O)nc(SCC(=O)Nc2ccc(OC)cc2)n(C2CCCCC2)c1=O	-7	8	0	3	0	-2
COc1ccc(NC(=O)C2CCCN(CCCc3ccccc3)C2)cc1OCC(C)C (stereo not drawn)	29*	-18	-2	-11	8	32
CC(C)Cn1c(N)c(C(=O)COC(=O)CC23CC4CC(CC(C4)C2)C3)c(=O)n(C)c1=O	37*	-7	-13	4	19	2
COC(=O)[C@H](Cc1ccccc1)NC(=O)NCCC1=CCCCC1	14	0	-23	-6	63*	2
COc1cccc(N=Cc2c(O)c3ccccc3oc2=O)c1	3	-2	1	6	-6	2
O=C(c1ccc(F)cc1)N1CCN2C(=O)c3ccccc3C12c1ccccc1 (stereo not drawn)	6	-24	-35	-15	34*	18
O=C(O)CC1(CC(=O)Nc2cc(F)ccc2Cl)CCCCC1	0	-8	0	-2	4	0
CCc1cc(CNC(=O)C2CCC(=O)N(CCc3ccc(OC)cc3)C2)on1 (stereo not drawn)	7	0	-14	-4	28*	1
CC1(c2ccc([N+](=O)[O-])cc2)NC(=O)N(CC(=O)c2ccc3c(c2)OCO3)C1=O (stereo not drawn)	-7	-6	-15	36*	6	33*
CCN=C(NCC)SC1CC(=O)N(c2cccc(OCC)c2)C1=O (stereo not drawn)	33*	-9	-19	5	28*	19
COc1ccccc1N1CCN(C(=O)c2cn(Cc3ccccc3)nc2-c2cccnc2)CC1	-6	14	-10	29*	-3	10
CC(C)(CO)NCC(=O)Nc1cc(C(F)(F)F)cc(NC(=O)CNC(C)(C)CO)c1Cl	6	21*	1	-1	4	1

Screens from PubChem.
